Measurements taken from ChEMBL document CHEMBL1782042, “Efficient microwave-assisted synthesis and antitumor activity of novel 4,4'-methylenebis[2-(3-aryl-4,5-dihydro-1H-pyrazol-5-yl)phenols]” (Eur J Med Chem, 2011).

Columns and labels:
HOP-92 = assay: Cytotoxicity against human HOP92 cells; assay type: cell-based
In short: (§1)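 NCI 60 human tumour cell line screen, second stage at five concentrations (100, 10, 1.0, 0.1 and 0.01 μM). Continuous drug exposure for 48 h, with cell growth estimated by sulforhodamine B protein staining. GI50 is the drug concentration giving a 50% reduction in net protein increase relative to control cells over the incubation.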

NCI-H322M = assay: Cytotoxicity against human NCI-H322M cells; assay type: cell-based; in short: as §1
NCI-H522 = assay: Cytotoxicity against human NCI-H522 cells; assay type: cell-based; in short: as §1
HCC 2998 [1] = assay: Cytotoxicity against human HCC2998 cells; assay type: cell-based; in short: as §1
HCT-116 [2] = assay: Cytotoxicity against human HCT116 cells; assay type: cell-based; in short: as §1
HT-29 = assay: Cytotoxicity against human HT-29 cells; assay type: cell-based; in short: as §1
KM12 = assay: Cytotoxicity against human KM12 cells; assay type: cell-based; in short: as §1
SW-620 [3] = assay: Cytotoxicity against human SW620 cells; assay type: cell-based
In short: (§2)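 NCI 60 human tumour cell line screen; five concentration levels (100, 10, 1.0, 0.1 and 0.01 μM), 48 h continuous drug exposure. Cell growth estimated by sulforhodamine B (SRB) protein staining. GI50 taken as the drug concentration giving a 50% reduction in net protein increase relative to control cells over the incubation.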

SF-268 [4] = assay: Cytotoxicity against human SF268 cells; assay type: cell-based; in short: as §1
SF-295 [5] = assay: Cytotoxicity against human SF295 cells; assay type: cell-based; in short: as §1
SF-539 = assay: Cytotoxicity against human SF539 cells; assay type: cell-based; in short: as §1
SNB-19 [6] = assay: Cytotoxicity against human SNB19 cells; assay type: cell-based; in short: as §2
SNB-75 = assay: Cytotoxicity against human SNB75 cells; assay type: cell-based; in short: as §2
MOLT-4 [7] = assay: Anticancer activity against human MOLT4 cells after 48 hrs by sulforhodamine B assay; assay type: functional; conditions: MOLT-4, 48 h
In short: (§3)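 NCI 60-cell-line in vitro screen, second stage: five concentration levels (100, 10, 1.0, 0.1 and 0.01 μM) with 48 h continuous drug exposure. Cell growth was estimated by sulforhodamine B protein staining. GI50 is the drug concentration that gives a 50% reduction in net protein increase relative to control cells over the incubation.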

Malme-3M = assay: Cytotoxicity against human MALME-3M cells; assay type: cell-based; in short: as §1
M14 = assay: Cytotoxicity against human M14 cells; assay type: cell-based; in short: as §1
UACC-257 = assay: Cytotoxicity against human UACC257 cells; assay type: cell-based; in short: as §2
OVCAR-4 = assay: Cytotoxicity against human OVCAR4 cells; assay type: cell-based; in short: as §1
OVCAR-8 = assay: Cytotoxicity against human OVCAR8 cells; assay type: cell-based; in short: as §1
A498 = assay: Cytotoxicity against human A498 cells; assay type: cell-based; in short: as §1
EKVX [8] = assay: Anticancer activity against human EKVX cells after 48 hrs by sulforhodamine B assay; assay type: functional; in short: as §3
NCI-H226 = assay: Anticancer activity against human NCI-H226 cells after 48 hrs by sulforhodamine B assay; assay type: functional; conditions: NCI-H226, 48 h; in short: as §3
NCI-H23 = assay: Anticancer activity against human NCI-H23 cells after 48 hrs by sulforhodamine B assay; assay type: functional; conditions: NCI-H23, 48 h; in short: as §3
NCI-H460 = assay: Anticancer activity against human NCI-H460 cells after 48 hrs by sulforhodamine B assay; assay type: functional; conditions: NCI-H460, 48 h; in short: as §3
HCC 2998 [9] = assay: Anticancer activity against human HCC2998 cells after 48 hrs by sulforhodamine B assay; assay type: functional; conditions: HCC 2998, 48 h; in short: as §3
HCT-116 [10] = assay: Anticancer activity against human HCT116 cells after 48 hrs by sulforhodamine B assay; assay type: functional; conditions: HCT-116, 48 h; in short: as §3
UO-31 [11] = assay: Cytotoxicity against human UO31 cells; assay type: cell-based; in short: as §2
MDA-MB-231 = assay: Cytotoxicity against human MDA-MB-231 cells; assay type: cell-based; in short: as §1
Hs-578T [12] = assay: Cytotoxicity against human Hs578T cells; assay type: cell-based; in short: as §1
BT-549 [13] = assay: Cytotoxicity against human BT549 cells; assay type: cell-based; in short: as §1
SW-620 [14] = assay: Anticancer activity against human SW620 cells after 48 hrs by sulforhodamine B assay; assay type: functional; conditions: SW-620, 48 h
In short: (§4)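 NCI 60-cell-line screen, second stage. Five concentration levels (100, 10, 1.0, 0.1 and 0.01 μM), 48 h continuous drug exposure. Cell growth was estimated by sulforhodamine B protein staining. GI50 is the concentration giving a 50% reduction in net protein increase relative to control cells over the drug incubation. Compounds entered this stage after an earlier single-dose screen.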

SF-268 [15] = assay: Anticancer activity against human SF268 cells after 48 hrs by sulforhodamine B assay; assay type: functional; conditions: SF-268, 48 h; in short: as §3
SF-295 [16] = assay: Anticancer activity against human SF295 cells after 48 hrs by sulforhodamine B assay; assay type: functional; conditions: SF-295, 48 h; in short: as §3
SNB-19 [17] = assay: Anticancer activity against human SNB19 cells after 48 hrs by sulforhodamine B assay; assay type: functional; conditions: SNB-19, 48 h; in short: as §3
U-251 = assay: Anticancer activity against human U251 cells after 48 hrs by sulforhodamine B assay; assay type: functional; conditions: U-251, 48 h; in short: as §4
MDA-MB-435 = assay: Anticancer activity against human MDA-MB-435 cells after 48 hrs by sulforhodamine B assay; assay type: functional; conditions: MDA-MB-435, 48 h; in short: as §3
SK-MEL-2 = assay: Anticancer activity against human SK-MEL-2 cells after 48 hrs by sulforhodamine B assay; assay type: functional; conditions: SK-MEL-2, 48 h; in short: as §3
UACC-62 = assay: Anticancer activity against human UACC62 cells after 48 hrs by sulforhodamine B assay; assay type: functional; conditions: UACC-62, 48 h; in short: as §4
IGROV-1 = assay: Anticancer activity against human IGROV1 cells after 48 hrs by sulforhodamine B assay; assay type: functional; conditions: IGROV-1, 48 h; in short: as §3
OVCAR-3 = assay: Anticancer activity against human OVCAR3 cells after 48 hrs by sulforhodamine B assay; assay type: functional; conditions: OVCAR-3, 48 h; in short: as §3
SK-OV-3 = assay: Anticancer activity against human SKOV3 cells after 48 hrs by sulforhodamine B assay; assay type: functional; conditions: SK-OV-3, 48 h; in short: as §3
ACHN = assay: Anticancer activity against human ACHN cells after 48 hrs by sulforhodamine B assay; assay type: functional; in short: as §3
CAKI-1 = assay: Anticancer activity against human Caki1 cells after 48 hrs by sulforhodamine B assay; assay type: functional; conditions: CAKI-1, 48 h; in short: as §3
UO-31 [18] = assay: Anticancer activity against human UO31 cells after 48 hrs by sulforhodamine B assay; assay type: functional; conditions: UO-31, 48 h; in short: as §4
PC-3 = assay: Anticancer activity against human PC3 cells after 48 hrs by sulforhodamine B assay; assay type: functional; conditions: PC-3, 48 h; in short: as §3
DU-145 = assay: Anticancer activity against human DU145 cells after 48 hrs by sulforhodamine B assay; assay type: functional; conditions: DU-145, 48 h; in short: as §3
MCF7 = assay: Anticancer activity against human MCF7 cells after 48 hrs by sulforhodamine B assay; assay type: functional; conditions: MCF7, 48 h; in short: as §3
Hs-578T [19] = assay: Anticancer activity against human Hs578T cells after 48 hrs by sulforhodamine B assay; assay type: functional; in short: as §3
BT-549 [20] = assay: Anticancer activity against human BT549 cells after 48 hrs by sulforhodamine B assay; assay type: functional; conditions: BT-549, 48 h; in short: as §3
T47D = assay: Anticancer activity against human T47D cells after 48 hrs by sulforhodamine B assay; assay type: functional; in short: as §4
CCRF-CEM = assay: Cytotoxicity against human CCRF-CEM cells; assay type: cell-based; in short: as §1
K562 = assay: Cytotoxicity against human K562 cells; assay type: cell-based; in short: as §1
MOLT-4 [21] = assay: Cytotoxicity against human MOLT4 cells; assay type: cell-based; in short: as §1
A549 = assay: Cytotoxicity against human A549 cells; assay type: cell-based; in short: as §1
EKVX [22] = assay: Cytotoxicity against human EKVX cells; assay type: cell-based; in short: as §1

Oc1ccc(Cc2ccc(O)c(C3CC(c4ccc(Cl)cc4)=NN3)c2)cc1C1CC(c2ccc(Cl)cc2)=NN1 (stereo not given)
LC50 (HOP-92): > 100 µM
LC50 (NCI-H322M): > 100 µM
LC50 (NCI-H522): 46.2 µM
LC50 (HCC 2998 [1]): > 100 µM
LC50 (HCT-116 [2]): > 100 µM
LC50 (HT-29): > 100 µM
LC50 (KM12): > 100 µM
LC50 (SW-620 [3]): > 100 µM
LC50 (SF-268 [4]): > 100 µM
LC50 (SF-295 [5]): > 100 µM
LC50 (SF-539): > 100 µM
LC50 (SNB-19 [6]): > 100 µM
LC50 (SNB-75): > 100 µM
GI50 (MOLT-4 [7]): 2700 nM
LC50 (Malme-3M): > 100 µM
LC50 (M14): > 100 µM
LC50 (UACC-257): > 100 µM
LC50 (OVCAR-4): > 100 µM
LC50 (OVCAR-8): > 100 µM
LC50 (A498): > 100 µM
GI50 (EKVX [8]): 2770 nM
GI50 (NCI-H226): 4.74 µM
GI50 (NCI-H23): 3.3 µM
GI50 (NCI-H460): 2150 nM
GI50 (HCC 2998 [9]): 4.88 µM
GI50 (HCT-116 [10]): 1850 nM
LC50 (UO-31 [11]): > 100 µM
LC50 (MDA-MB-231): > 100 µM
LC50 (Hs-578T [12]): > 100 µM
LC50 (BT-549 [13]): > 100 µM
GI50 (SW-620 [14]): 3.29 µM
GI50 (SF-268 [15]): 3.22 µM
GI50 (SF-295 [16]): 1470 nM
GI50 (SNB-19 [17]): 3.64 µM
GI50 (U-251): 1800 nM
GI50 (MDA-MB-435): 3.21 µM
GI50 (SK-MEL-2): 3.23 µM
GI50 (UACC-62): 3.16 µM
GI50 (IGROV-1): 4.11 µM
GI50 (OVCAR-3): 2590 nM
GI50 (SK-OV-3): 4.43 µM
GI50 (ACHN): 3.63 µM
GI50 (CAKI-1): 2670 nM
GI50 (UO-31 [18]): 3.04 µM
GI50 (PC-3): 3.32 µM
GI50 (DU-145): 3.46 µM
GI50 (MCF7): 3.04 µM
GI50 (Hs-578T [19]): 2760 nM
GI50 (BT-549 [20]): 4.78 µM
GI50 (T47D): 3.79 µM
LC50 (CCRF-CEM): > 100 µM
LC50 (K562): > 100 µM
LC50 (MOLT-4 [21]): > 100 µM
LC50 (A549): > 100 µM
LC50 (EKVX [22]): > 100 µM
